In ChEMBL document CHEMBL1142098, “A xanthocillin-like alkaloid from the insect pathogenic fungus Cordyceps brunnearubra BCC 1395” (J Nat Prod, 2007):
The source made the active and inactive calls. No cut-off for these calls is given here.

Experiments:
Plasmodium falciparum = assay: Antimalarial activity against multidrug-resistant Plasmodium falciparum K1; type: functional, organism-based
In short: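 Microculture radioisotope assay against the multidrug-resistant K1 strain of P. falciparum, with IC50 read out. Dihydroartemisinin was run as the reference standard in the same assay system.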

[1] = Cytotoxicity against human NCI-H187 cells upto 56 uM; type: cell-based
In short: (§1)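 Cytotoxicity was measured by a colorimetric method on purified compounds. The cells were human epidermoid carcinoma (KB), human breast cancer (BC), human lung cancer (NCI-H187) and African green monkey kidney fibroblast (Vero) cells.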

[2] = Cytotoxicity against human BC cells upto 56 uM; type: cell-based; details: for Activity: human, bc; in short: as §1
KB = assay: Cytotoxicity against human KB cells upto 56 uM; type: cell-based; in short: as §1
Vero = assay: Cytotoxicity against Vero cells upto 140 uM; type: cell-based; details: chlorocebus sabaeus; in short: as §1

Row | Structure (SMILES) | Activity (Plasmodium falciparum) | Activity [1] | Activity [2] | Activity (KB) | Activity (Vero) | IC50 (Plasmodium falciparum) [µM] | IC50 ([2]; Homo sapiens, BC) [µM]
1 | COc1ccc(/C=C(/C(=C/c2ccc(OC)c(OC)c2)N(C)C=O)N(C)C=O)cc1OC | inactive | Not Active | Not Active | Not Active | Not Active |  | 
2 | CC(=O)O/C=N/C(=C\c1ccc(OC(C)=O)c(OC(C)=O)c1)C(=C/c1ccc(OC(C)=O)c(OC(C)=O)c1)/N=C/OC(C)=O | inactive | Not Active | Not Active | Not Active | Not Active |  | 
3 | O=CNC(=C\c1ccc(O)c(O)c1)/C(=C/c1ccc(O)c(O)c1)NC=O [CORDYFORMAMIDE] |  | Not Active |  | Not Active | Not Active | 18 | 39
4 | C[C@H]1[C@@H](O)O[C@@H]2O[C@@]3(C)CC[C@H]4[C@H](C)CC[C@@H]1[C@@]24OO3 [ARTENIMOL] |  |  |  |  |  | 0.0042 | 
